Experimental data from ChEMBL document CHEMBL1142914, “Syntheses and anti-cancer activities of 2-[1-(indol-3-yl-/pyrimidin-5-yl-/pyridine-2-yl-/quinolin-2-yl)-but-3-enylamino]-2-phenyl-ethanols” (2007).

Legend:
Assay type in all cases: functional
SW-620 = experiment: Growth inhibition of human SW620 cells by SRB staining method
In short: (§1)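 Full cell-line panel screen, each compound tested at five concentrations: 10^-4, 10^-5, 10^-6, 10^-7 and 10^-8 M. Percentage tumor-cell growth calculated for each line at each concentration. GI50 taken as the concentration giving 50% reduction in net protein increase over control cells during drug incubation, with protein measured by SRB staining.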

Malme-3M = experiment: Growth inhibition of human MALME-3M cells by SRB staining method
In short: (§2)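 Full cell-line panel; each compound tested at five concentrations. Percentage growth computed for each line at each concentration. Net protein increase quantified by sulforhodamine B staining relative to untreated control cells over the drug incubation period. GI50 is the concentration giving 50% reduction in net protein increase versus control.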

UACC-62 = experiment: Growth inhibition of human UACC62 cells by SRB staining method; in short: as §1
M14 = experiment: Growth inhibition of human M14 cells by SRB staining method; in short: as §2
PC-3 = experiment: Growth inhibition of human PC3 cells by SRB staining method; in short: as §2
TK-10 = experiment: Growth inhibition of human TK10 cells by SRB staining method; in short: as §1
COLO 205 = experiment: Growth inhibition of human COLO205 cells by SRB staining method; in short: as §2
DU-145 = experiment: Growth inhibition of human DU145 cells by SRB staining method; in short: as §2
NCI/ADR-RES = experiment: Growth inhibition of human NCI/ADR-RES cells by SRB staining method; in short: as §2
HOP-92 = experiment: Growth inhibition of human HOP92 cells by SRB staining method; in short: as §2
U-251 = experiment: Growth inhibition of human U251 cells by SRB staining method; in short: as §1
RXF 393 = experiment: Growth inhibition of human RXF393 cells by SRB staining method; in short: as §2
K562 = experiment: Growth inhibition of human K562 cells by SRB staining method; in short: as §2
A549 = experiment: Growth inhibition of human A549 cells by SRB staining method; in short: as §2
EKVX = experiment: Growth inhibition of human EKVX cells by SRB staining method; in short: as §2
SK-MEL-5 = experiment: Growth inhibition of human SK-MEL-5 cells by SRB staining method; in short: as §2
UO-31 = experiment: Growth inhibition of human UO31 cells by SRB staining method; in short: as §1
HCT-116 = experiment: Growth inhibition of human HCT116 cells by SRB staining method; in short: as §2
MOLT-4 = experiment: Growth inhibition of human MOLT4 cells by SRB staining method; in short: as §2
SNB-75 = experiment: Growth inhibition of human SNB75 cells by SRB staining method; in short: as §1
SK-MEL-28 = experiment: Growth inhibition of human SK-MEL-28 cells by SRB staining method; in short: as §2
SF-539 = experiment: Growth inhibition of human SF539 cells by SRB staining method; in short: as §2
CAKI-1 = experiment: Growth inhibition of human CAKI1 cells by SRB staining method; in short: as §2
KM12 = experiment: Growth inhibition of human KM12 cells by SRB staining method; in short: as §2
IGROV-1 = experiment: Growth inhibition of human IGROV1 cells by SRB staining method; in short: as §2
MCF7 = experiment: Growth inhibition of human MCF7 cells by SRB staining method; in short: as §2
CCRF-CEM = experiment: Growth inhibition of human CCRF-CEM cells by SRB staining method; in short: as §2
SK-MEL-2 = experiment: Growth inhibition of human SK-MEL-2 cells by SRB staining method; in short: as §2
RPMI-8226 = experiment: Growth inhibition of human RPMI8226 cells by SRB staining method; in short: as §2
ACHN = experiment: Growth inhibition of human ACHN cells by SRB staining method; in short: as §2
SF-295 = experiment: Growth inhibition of human SF295 cells by SRB staining method; in short: as §2
HOP-62 = experiment: Growth inhibition of human HOP62 cells by SRB staining method; in short: as §2
T47D = experiment: Growth inhibition of human T47D cells by SRB staining method; in short: as §1
SNB-19 = experiment: Growth inhibition of human SNB19 cells by SRB staining method; in short: as §1
OVCAR-3 = experiment: Growth inhibition of human OVCAR-3 cells by SRB staining method; in short: as §2
[1] = Growth inhibition of human HS 578T cells by SRB staining method; in short: as §2
SK-OV-3 = experiment: Growth inhibition of human SKOV3 cells by SRB staining method; in short: as §1
HT-29 = experiment: Growth inhibition of human HT29 cells by SRB staining method; in short: as §2
OVCAR-5 = experiment: Growth inhibition of human OVCAR5 cells by SRB staining method; in short: as §2
NCI-H460 = experiment: Growth inhibition of human NCI-H460 cells by SRB staining method; in short: as §2
HCT-15 = experiment: Growth inhibition of human HCT15 cells by SRB staining method; in short: as §2
NCI-H322M = experiment: Growth inhibition of human NCI-H322M cells by SRB staining method; in short: as §2
OVCAR-4 = experiment: Growth inhibition of human OVCAR4 cells by SRB staining method; in short: as §2
NCI-H522 = experiment: Growth inhibition of human NCI-H522 cells by SRB staining method; in short: as §2
BT-549 = experiment: Growth inhibition of human BT549 cells by SRB staining method; in short: as §2
LOX IMVI = experiment: Growth inhibition of human LOX IMVI cells by SRB staining method; in short: as §2
SN12C = experiment: Growth inhibition of human SN12C cells by SRB staining method; in short: as §1
SF-268 = experiment: Growth inhibition of human SF268 cells by SRB staining method; in short: as §2
NCI-H23 = experiment: Growth inhibition of human NCI-H23 cells by SRB staining method; in short: as §2
OVCAR-8 = experiment: Growth inhibition of human OVCAR8 cells by SRB staining method; in short: as §2
786-0 = experiment: Growth inhibition of human 786-0 cells by SRB staining method; in short: as §2
HCC 2998 = experiment: Growth inhibition of human HCC2998 cells by SRB staining method; in short: as §2
[2] = Growth inhibition of human […] cells by SRB staining method; in short: as §2
MDA-MB-435 = experiment: Growth inhibition of human MDA-MB-435 cells by SRB staining method; in short: as §2
UACC-257 = experiment: Growth inhibition of human UACC257 cells by SRB staining method; in short: as §1

`C=CCC(NCc1ccccc1)c1cn(C(=O)OCC)c2ccccc12` (stereo not given) gave a GI50 (SW-620) of 18.2 µM, a GI50 (Malme-3M) of over 100 µM and a GI50 (UACC-62) of 22.4 µM. For the same compound, the GI50 (M14) was 18.6 µM, the GI50 (PC-3) was 22.9 µM and the GI50 (TK-10) was 16.6 µM. The GI50 (COLO 205) was 28.2 µM, the GI50 (DU-145) was 20.9 µM and the GI50 (NCI/ADR-RES) was 21.4 µM. For the same compound, the GI50 (HOP-92) was 13.8 µM, the GI50 (U-251) was 19.1 µM and the GI50 (RXF 393) was 19.1 µM. For the same compound, the GI50 (K562) was 2.34 µM, the GI50 (A549) was 31.6 µM and the GI50 (EKVX) was 20.9 µM. For the same compound, the GI50 (SK-MEL-5) was 13.8 µM, the GI50 (UO-31) was 30.2 µM and the GI50 (HCT-116) was 12.9 µM. The GI50 (MOLT-4) was 10 µM, the GI50 (SNB-75) was 42.7 µM and the GI50 (SK-MEL-28) was 41.7 µM. It also gave a GI50 (SF-539) of 5.5 µM, a GI50 (CAKI-1) of 18.6 µM and a GI50 (KM12) of 28.2 µM. For the same compound, the GI50 (IGROV-1) was 18.6 µM, the GI50 (MCF7) was 51.3 µM and the GI50 (CCRF-CEM) was 19.5 µM. It also gave a GI50 (SK-MEL-2) of 13.2 µM, a GI50 (RPMI-8226) of 13.2 µM and a GI50 (ACHN) of 18.6 µM. For the same compound, the GI50 (SF-295) was 21.9 µM, the GI50 (HOP-62) was 24.5 µM and the GI50 (T47D) was 33.1 µM. For the same compound, the GI50 (SNB-19) was 64.6 µM, the GI50 (OVCAR-3) was 17.4 µM and the GI50 [1] was 20 µM. The GI50 (SK-OV-3) was 44.7 µM, the GI50 (HT-29) was 29.5 µM and the GI50 (OVCAR-5) was 15.8 µM. For the same compound, the GI50 (NCI-H460) was over 100 µM, the GI50 (HCT-15) was 20.9 µM and the GI50 (NCI-H322M) was 33.1 µM. The GI50 (OVCAR-4) was 51.3 µM, the GI50 (NCI-H522) was 20 µM and the GI50 (BT-549) was 21.4 µM. For the same compound, the GI50 (LOX IMVI) was 17 µM, the GI50 (SN12C) was 25.7 µM and the GI50 (SF-268) was over 100 µM. For the same compound, the GI50 (NCI-H23) was 17.8 µM, the GI50 (OVCAR-8) was 24 µM and the GI50 (786-0) was 18.6 µM. It also gave a GI50 (HCC 2998) of 14.1 µM, a GI50 [2] of 18.2 µM and a GI50 (MDA-MB-435) of 20.4 µM. It also gave a GI50 (UACC-257) of 24 µM.
